The target in series [1] is T1, Protein-arginine deiminase type-1 (Homo sapiens, UniProt Q9ULC6).
T1 sequence (Q9ULC6 whole entry): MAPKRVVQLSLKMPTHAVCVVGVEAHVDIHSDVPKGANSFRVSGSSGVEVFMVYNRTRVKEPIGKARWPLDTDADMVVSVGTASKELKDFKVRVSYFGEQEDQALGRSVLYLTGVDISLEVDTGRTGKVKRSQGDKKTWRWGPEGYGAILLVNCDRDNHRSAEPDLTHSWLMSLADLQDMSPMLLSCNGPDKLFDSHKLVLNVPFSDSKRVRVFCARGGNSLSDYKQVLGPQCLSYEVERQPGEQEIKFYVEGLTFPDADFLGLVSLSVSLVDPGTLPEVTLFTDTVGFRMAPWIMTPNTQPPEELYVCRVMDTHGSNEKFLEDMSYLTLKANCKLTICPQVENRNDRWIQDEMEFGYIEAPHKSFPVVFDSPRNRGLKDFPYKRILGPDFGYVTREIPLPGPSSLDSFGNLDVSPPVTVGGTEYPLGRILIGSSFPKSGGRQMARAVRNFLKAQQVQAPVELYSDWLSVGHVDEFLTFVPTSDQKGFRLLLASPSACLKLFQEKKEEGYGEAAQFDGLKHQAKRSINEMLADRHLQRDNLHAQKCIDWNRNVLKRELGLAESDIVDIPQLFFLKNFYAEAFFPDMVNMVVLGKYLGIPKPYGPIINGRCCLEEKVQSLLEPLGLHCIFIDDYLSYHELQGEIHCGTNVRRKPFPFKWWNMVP
The series is described as follows: Inhibition of full length human GST-tagged PAD1 expressed in baculovirus infected Sf9 insect cells preincubated for 30 mins followed by substrate addition measured after 30 mins. An outline of the steps:
(§1)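 Colorimetric citrulline assay at 37 °C in 100 mM Tris, 100 mM NaCl, 10 mM CaCl2, 5 mM DTT, pH 7.5, with about 5% DMSO. Enzyme (hPAD1 50 nM, mPAD2 100 nM) was preincubated with inhibitor (0.1–10 mM) for 30 min. Substrate was then added at 5 mM final for a further 30 min. Diacetyl monoxime/thiosemicarbazide reagent was added, samples were boiled 15 min, and A530 was read.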

Series [2] has as its target Protein-arginine deiminase type-2 (Mus musculus, UniProt Q08642). The series is described as follows: Inhibition of full length mouse GST-tagged PAD2 expressed in baculovirus infected Sf9 insect cells preincubated for 30 mins followed by substrate addition measured after 30 mins. In a few lines:
as §1

The target in series [3] is Protein-arginine deiminase type-4 (Homo sapiens, UniProt Q9UM07). The series is described as follows: Inhibition of full length human GST-tagged PAD4 expressed in baculovirus infected Sf9 insect cells preincubated for 30 mins followed by substrate addition measured after 30 mins.
The test system of series [4] is Mus musculus. The series is described as follows: Antiinflammatory activity in MOG (35 to 55 residues)-induced C57BL/6 mouse autoimmune encephalomyelitis model assessed as improvement in physical disability at 50 mg/kg, ip administered daily measured on day 35 post immunization. It counts as functional, organism-based. An outline of the steps: (§2)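 Female C57BL/6 mice, 8 weeks old, were immunized s.c. with 100 µg MOG peptide in CFA, plus 400 ng pertussis toxin i.p. at immunization and again at 48 h. Daily i.p. dosing at 50 mg/kg in PBS (pH 7.5) began at clinical score 2 and continued up to 60 days. Controls got an equal volume of PBS (n=5 vs 7). Clinical score and body weight were recorded daily.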

Series [5] can be described thus: Half life in C57BL/6 mouse brain at 50 mg/kg, ip administered as single dose by UPLC-MS analysis. It counts as ADME, organism-based. In a few lines: (§3)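 Healthy female C57BL/6 mice (n = 27, 18–22 g) received one i.p. dose of 50 mg/kg, given as a 10 mg/mL aqueous solution (equimolar HCl, pH raised to 6 with NaHCO3). Blood and brain were sampled at 0, 5, 15, 30, 45, 60, 120, 240 and 360 min, 3 mice per time point. Samples were spiked with benzophenone internal standard, lyophilized, extracted into methanol, and quantified by C18 UPLC-MS.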

Series [6] relates to Mus musculus. The series is described as follows: Antiinflammatory activity in MOG (35 to 55 residues)-induced C57BL/6 mouse autoimmune encephalomyelitis model assessed as reduction in lesions in cerebellum at 50 mg/kg, ip administered daily up to 60 days by LFB/H and E staining based assay. It is filed as functional, organism-based. An outline of the steps: (§4)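 MOG/CFA-immunized female C57BL/6 mice were treated daily at 50 mg/kg i.p. in PBS from score 2 for up to 60 days; controls received PBS. At study end, brain and spinal cord sections were stained with H&E and Luxol Fast Blue. Inflammation was quantified as inflamed area over total tissue area by positive pixel count.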

The test system of series [7] is Mus musculus. The series is described as follows: Antiinflammatory activity in MOG (35 to 55 residues)-induced C57BL/6 mouse autoimmune encephalomyelitis model assessed as reduction in inflammation in spinal cord at 50 mg/kg, ip administered daily measured at day 60 post immunization. As to conditions: in the assay text read “brain” for “spinal cord”. It is filed as functional, organism-based. An outline of the steps:
as §4

The nature of series [8]: Elimination rate constant in C57BL/6 mouse serum at 50 mg/kg, ip administered as single dose measured up to 360 mins by UPLC-MS analysis. It counts as ADME, organism-based. In a few lines: as §3
Series [9] in a line: Cmax in C57BL/6 mouse brain at 50 mg/kg, ip administered as single dose measured up to 360 mins by UPLC-MS analysis. It counts as ADME, organism-based. Also on record: dose 50 mg/kg, route intraperitoneal. An outline of the steps: as §3
For series [10], the system named is Mus musculus. The series is described as follows: Toxicity in MOG (35 to 55 residues)-induced C57BL/6 mouse autoimmune encephalomyelitis model assessed as bdoy weight cahnges at 50 mg/kg, ip administered daily up to 60 days. As to conditions: in vivo, 1440 h. It is filed as organism-based. In a few lines:
as §2

A short description of series [11]: AUC (0 to 360 mins) in C57BL/6 mouse brain at 50 mg/kg, ip administered as single dose by UPLC-MS analysis. It is filed as ADME, organism-based. Also on record: time < 6 hr, dose 50 mg/kg, route intraperitoneal. In a few lines: as §3
Series [12] is described as follows: Tmax in C57BL/6 mouse serum at 50 mg/kg, ip administered as single dose measured up to 360 mins by UPLC-MS analysis. It counts as ADME, organism-based. An outline of the steps: as §3
Series [13] in a line: Tmax in C57BL/6 mouse brain at 50 mg/kg, ip administered as single dose measured up to 360 mins by UPLC-MS analysis. It is filed as ADME, organism-based. An outline of the steps:
as §3

The subject of series [14] is Mus musculus. The series is described as follows: Antiinflammatory activity in MOG (35 to 55 residues)-induced C57BL/6 mouse autoimmune encephalomyelitis model assessed as survival rate at 50 mg/kg, ip administered daily up to 60 days (reference value: 80%). It is filed as functional. The settings on record: C57BL/6, ip, 1440 h.
The subject of series [15] is Mus musculus. The series is described as follows: Antiinflammatory activity in MOG (35 to 55 residues)-induced C57BL/6 mouse autoimmune encephalomyelitis model assessed as reduction in lesions in internal capsule at 50 mg/kg, ip administered daily by LFB/H and E staining based assay. It is filed as functional, organism-based. In a few lines:
as §4

For series [16], the system named is Mus musculus. The series is described as follows: Antiinflammatory activity in MOG (35 to 55 residues)-induced C57BL/6 mouse autoimmune encephalomyelitis model assessed as reduction in accumulation of CD3 positive T-cells in brain at 50 mg/kg, ip administered daily up to 60 days by immunohistochemistry. It is filed as functional, organism-based. An outline of the steps: (§5)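 MOG/CFA-immunized female C57BL/6 mice were dosed daily at 50 mg/kg i.p. in PBS from score 2 for up to 60 days; PBS controls n=5, treated n=7. Brain sections were immunostained with anti-CD3. Stained cells per µm² were averaged over randomly selected areas.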

Series [17] relates to Mus musculus. The series is described as follows: Antiinflammatory activity in MOG (35 to 55 residues)-induced C57BL/6 mouse autoimmune encephalomyelitis model assessed as reduction in lesions in olfactory tract at 50 mg/kg, ip administered daily up to 60 days by LFB/H and E staining based assay. It counts as functional, organism-based. An outline of the steps:
as §4

Series [18] can be described thus: Cmax in C57BL/6 mouse serum at 50 mg/kg, ip administered as single dose measured up to 360 mins by UPLC-MS analysis. It counts as ADME, organism-based. Also on record: dose 50 mg/kg, route intraperitoneal. An outline of the steps:
as §3

A short description of series [19]: AUC (0 to 360 mins) in C57BL/6 mouse serum at 50 mg/kg, ip administered as single dose by UPLC-MS analysis. It counts as ADME, organism-based. Set-up: dose 50 mg/kg, time < 6 hr, route intraperitoneal. An outline of the steps:
as §3

The nature of series [20]: Half life in C57BL/6 mouse serum at 50 mg/kg, ip administered as single dose by UPLC-MS analysis. It is filed as ADME, organism-based. An outline of the steps: as §3
Series [21] can be described thus: Elimination rate constant in C57BL/6 mouse brain at 50 mg/kg, ip administered as single dose measured up to 360 mins by UPLC-MS analysis. It counts as ADME, organism-based. An outline of the steps:
as §3

For series [22], the system named is Mus musculus. The series is described as follows: Antiinflammatory activity in MOG (35 to 55 residues)-induced C57BL/6 mouse autoimmune encephalomyelitis model assessed as reduction in accumulation of CD3 positive T-cells in internal capsule at 50 mg/kg, ip administered daily up to 60 days by immunohistochemistry. It counts as functional, organism-based. An outline of the steps: as §5

Series [23] has as its system Mus musculus. The series is described as follows: Antiinflammatory activity in MOG (35 to 55 residues)-induced C57BL/6 mouse autoimmune encephalomyelitis model assessed as reduction in accumulation of CD3 positive T-cells in cerebellum at 50 mg/kg, ip administered daily up to 60 days by immunohistochemistry. It counts as functional, organism-based. In a few lines: as §5

Active and inactive are the calls of the source. The calls are words filed in the database; no cut-off is given here.

Chain of Protein-arginine deiminase type-2 (Q08642 whole entry): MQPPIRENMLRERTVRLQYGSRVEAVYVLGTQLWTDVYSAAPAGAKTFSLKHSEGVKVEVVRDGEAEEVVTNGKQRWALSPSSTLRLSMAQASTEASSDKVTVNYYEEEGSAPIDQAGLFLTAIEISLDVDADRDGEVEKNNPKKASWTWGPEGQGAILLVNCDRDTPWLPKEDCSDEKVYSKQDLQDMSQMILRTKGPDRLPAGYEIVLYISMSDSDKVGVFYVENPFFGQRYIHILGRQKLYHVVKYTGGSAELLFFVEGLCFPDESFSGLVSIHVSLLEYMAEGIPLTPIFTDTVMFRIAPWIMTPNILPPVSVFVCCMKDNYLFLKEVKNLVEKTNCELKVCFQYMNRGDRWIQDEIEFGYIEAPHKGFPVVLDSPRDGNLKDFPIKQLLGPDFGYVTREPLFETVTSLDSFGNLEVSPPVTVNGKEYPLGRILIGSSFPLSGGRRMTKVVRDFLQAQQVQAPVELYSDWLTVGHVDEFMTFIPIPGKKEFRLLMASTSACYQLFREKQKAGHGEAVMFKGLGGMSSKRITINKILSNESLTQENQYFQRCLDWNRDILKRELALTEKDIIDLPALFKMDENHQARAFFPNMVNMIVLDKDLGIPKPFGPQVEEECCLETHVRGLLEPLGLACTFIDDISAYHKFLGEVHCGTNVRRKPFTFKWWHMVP
Chain of Protein-arginine deiminase type-4 (Q9UM07 whole entry, the tested form may be a part): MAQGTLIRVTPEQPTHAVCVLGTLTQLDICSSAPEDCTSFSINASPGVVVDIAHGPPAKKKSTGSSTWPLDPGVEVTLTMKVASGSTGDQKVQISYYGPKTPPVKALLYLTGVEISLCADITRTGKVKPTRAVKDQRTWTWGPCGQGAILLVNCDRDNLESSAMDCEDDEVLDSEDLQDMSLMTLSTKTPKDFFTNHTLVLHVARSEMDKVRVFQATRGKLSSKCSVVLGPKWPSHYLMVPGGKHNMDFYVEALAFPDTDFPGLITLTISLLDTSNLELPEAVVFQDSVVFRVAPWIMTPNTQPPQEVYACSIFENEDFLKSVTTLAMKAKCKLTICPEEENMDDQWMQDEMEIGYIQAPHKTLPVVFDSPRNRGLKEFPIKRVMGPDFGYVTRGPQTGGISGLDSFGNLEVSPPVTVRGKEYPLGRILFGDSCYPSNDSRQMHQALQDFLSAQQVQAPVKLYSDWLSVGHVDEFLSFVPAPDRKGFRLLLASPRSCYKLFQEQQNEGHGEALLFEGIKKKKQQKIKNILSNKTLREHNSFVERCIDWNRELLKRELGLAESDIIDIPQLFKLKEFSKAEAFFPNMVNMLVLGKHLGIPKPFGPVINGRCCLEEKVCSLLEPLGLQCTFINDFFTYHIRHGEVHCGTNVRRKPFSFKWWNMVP

Take `Cn1cccc1C(=O)N[C@@H](CCn1ccnn1)C(=O)NCc1ccccc1`: the figures for the Ki in series [1] and in series [2] were 112 µM and 71 µM, respectively.

In the case of `O=C(N[C@@H](CCn1ccnn1)C(=O)NCc1ccccc1)c1ccco1`, the results for the Ki in [3], in series [1] and in series [2] were 2820 µM, 1090 µM and 282 µM, respectively.

`Cl.Cn1cccc1C(=O)N[C@@H](CCn1ccnc1)C(=O)NCc1ccccc1`: the outcome in series [4], in [6], in [7], in series [15], in series [16] and in series [17] was Active. The outcome in series [22] and in [23] was Active. For the same molecule, the results for the half-life in series [5] and in series [20] were 38.5 min and 34.8 min, respectively. The k el at 6 h was 0.000333 s⁻¹ in [8] and 0.0003 s⁻¹ in series [21]. In addition, the Cmax stood at 170 ng/mL in [9] and 12000 ng/mL in series [18]. In series [10], the Activity result was “Non-Toxic”. Also, the area under the curve AUC(0-t) at 6 h in [11] was 105 ng·h/mL; in series [19] it was 8460 ng·h/mL. The Tmax in series [12] and in series [13] was 15 min in each case. In addition, in [14], the survival at 50 mg/kg stood at 100%.
